Bioassay records (PubChem)
The list is not random: actives were taken first. Their share in the collection is about 0.77%.
mIAP inh: mouse IAP inhibition; inhibition, % at 10 µM; purified mouse IAP, CDP-Star luminescence, 30 min; AID 2806; 330,000 tested, 0.2% active;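 active means inhibition of at least 40% at 10 µM in the primary screen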;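 further: plate controls were DMSO with enzyme for no effect and no enzyme wells for full effect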
bIAP activator: intestinal alkaline phosphatase (bovine) activation | purified bovine IAP, CDP-star luminescence, 30 min; stronger effect = higher value; fold of DMSO-control signal, blank-subtracted | 200,000 tested, 0.17% active | activation factor at 20 µM | AID 1016;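 active means activation factor of 2 or more at 20 µM, a signal rise over negative controls twice the positive control's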
mIAP act: increases mouse intestinal alkaline phosphatase activity; 330,000 tested, 0.24% active; muIAP, CDP-Star luminescence, 30 min; stronger effect = higher value; 1 = vehicle-only enzyme signal, 0 = enzyme-free wells; AID 2805; activation factor at 10 µM;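 active means activation factor of at least 2 at 20 µM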
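Assay system: mouse IAP enzyme; reagent: chemiluminescent substrate CDP-Star; dosing: test compounds delivered from DMSO solution; schedule: 30 min at room temperature; measured by: luminescence from enzymatic CDP-Star hydrolysis; controls: DMSO-only wells and no-enzyme negative control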
hIAP act: increases human intestinal alkaline phosphatase activity; purified human IAP, CDP-Star luminescence, 30 min; stronger effect = higher value; 1 = vehicle-only enzyme, 0 = enzyme-free background; activation factor at 10 µM; 330,000 tested, 0.16% active; AID 2524;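 active means activation factor of the enzyme at least 2-fold when tested at 20 µM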
Target sequence (P09923 whole entry, looked up): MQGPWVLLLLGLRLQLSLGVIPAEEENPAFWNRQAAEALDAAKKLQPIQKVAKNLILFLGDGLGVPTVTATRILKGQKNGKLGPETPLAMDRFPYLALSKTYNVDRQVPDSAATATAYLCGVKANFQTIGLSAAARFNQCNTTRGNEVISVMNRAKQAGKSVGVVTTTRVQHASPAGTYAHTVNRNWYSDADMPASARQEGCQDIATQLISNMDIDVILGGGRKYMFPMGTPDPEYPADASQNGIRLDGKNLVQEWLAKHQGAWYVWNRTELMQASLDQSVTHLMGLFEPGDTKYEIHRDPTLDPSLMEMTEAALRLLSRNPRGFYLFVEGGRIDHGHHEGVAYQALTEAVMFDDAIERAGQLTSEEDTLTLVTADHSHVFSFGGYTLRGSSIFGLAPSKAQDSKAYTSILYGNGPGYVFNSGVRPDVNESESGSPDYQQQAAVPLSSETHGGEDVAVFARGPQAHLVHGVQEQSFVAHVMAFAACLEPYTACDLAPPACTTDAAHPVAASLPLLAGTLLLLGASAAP
bIAP inhibitor: blocks bovine intestinal alkaline phosphatase activity | 190,000 tested, under 10 active | purified bovine IAP, CDP-star luminescence, 30 min | inhibition, % at 20 µM;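 active means over 50% inhibition of intestinal alkaline phosphatase at 20 µM in the single-dose screen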
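test system = bovine IAP enzyme | medium = DEA buffer 100 mM, pH 9.8, with MgCl2 1.0 mM, ZnCl2 0.02 mM | detection = luminescence | dosing = single compound dose of 20 µM, 2% DMSO final | incubation = 30 min reaction at room temperature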
hIAP inh: blocks human intestinal alkaline phosphatase. purified IAP, CDP-Star luminescence, 30 min. 330,000 tested, 0.12% active. inhibition, % at 10 µM;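 active means inhibition reaching a set limit with compound at 10 µM in the primary screen, cut at about 35% in these data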;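 further: plate controls were DMSO wells with enzyme for no effect and no-enzyme buffer wells for full effect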
hIAP act confirm: human IAP activation confirmation; shares compounds with hIAP act; purified IAP, CDP-Star luminescence, 30 min; stronger effect = lower value; activation (%Activity, negative = activation), % at 8.3 µM; 880 tested, 10% active; AID 434926;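 active means at least twofold enzyme activation in any of six single-dose repeats, which the averaged readout prints as negative percent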
* marks the source's active call; other numbers are inactive results; . = no result given.

SMILES | mIAP inh | bIAP activator | mIAP act | hIAP act | bIAP inhibitor | hIAP inh | hIAP act confirm
CCCCCCc1c(C)nc(-n2[nH]c(C)c(CCO)c2=O)[nH]c1=O | 15.6 | 1.2 | 0.844 | 2.28* | -18.6 | -127.8 | -56.4
COc1ccc(CCNC(=O)c2cc(-c3ccccc3)c(N3CCOCC3)s2)c(OC)c1OC | -29.9 | . | 1.3 | 1.57 | . | -57.3 | .
CC1Cn2c(nnc2C23CC4CC(CC(C4)C2)C3)S1 (centres undefined) | 2.8 | 1.1 | 0.972 | 2.04* | -6.2 | -104.0 | 95.1
CCCCC(=O)c1ccc(O)cc1 | 6.0 | 0.9 | 0.94 | 0.96 | 11.7 | 4.0 | .
COc1ccc2[nH]c(C(=O)N/N=C/c3ccc(O)cc3O)cc2c1 | 17.7 | . | 0.823 | 2.04* | . | -103.9 | -9.4
COc1ccc(Cc2nnc(SCC(=O)Nc3ccccc3C#N)o2)cc1 | -4.5 | . | 1.04 | 1.1 | . | -10.0 | .
O=C(c1ccco1)N1CCN(c2nc(-c3ccc(F)cc3)cs2)CC1 | 18.5 | 1.1 | 0.815 | 2* | -10.5 | -100.4 | 2.5
Cc1ccc(CN2CCC(C(=O)Nc3cccc(-c4cccc(F)c4)c3)CC2)o1 | -142.4 | . | 2.42* | 2.21* | . | -121.5 | 2.3
COc1ccc(CCNC(=O)Cn2nc([N+](=O)[O-])c(Br)c2C)cc1OC | 5.3 | 0.9 | 0.947 | 0.96 | 9.3 | 4.0 | .
CC1Nc2ncnc(N3CCN(c4ccccc4)CC3)c2N(Cc2ccc(Br)cc2)C1=O (centres undefined) | 9.8 | . | 0.902 | 0.883 | . | 11.7 | .
COc1ccc(C(=O)NC(=S)NNC(=O)c2ccccc2O)cc1 | 26.7 | . | 0.733 | 2.34* | . | -133.9 | -7.9
CC(=O)Nc1cccc(C(=O)N/N=C/c2c[nH]c3ccccc23)c1 | -0.9 | . | 1.01 | 0.89 | . | 11.0 | .
CC1=Nc2ccccc2N=C(NC(=O)CSC(=S)N2CCN(C)CC2)C1c1ccccc1 (centres undefined) | -15.6 | . | 1.16 | 2.43* | . | -143.1 | 3.7
NC(=O)c1ccc(NC(=O)C2CCCC2)cc1 | -7.5 | . | 1.07 | 2.58* | . | -158.0 | -40.2*
Cn1cc(/C=C(\NC(=O)c2ccccc2Cl)C(=O)NCCN2CCOCC2)c2ccccc21 | 6.9 | . | 0.931 | 0.62 | . | 38.0* | 14.1
CCn1c(=S)sc2c(=O)n(CC(=O)Nc3ccc(Cl)cc3)c(C)nc21 | 2.1 | . | 0.979 | 1.27 | . | -26.6 | .
CC(=O)Nc1ccc(S(=O)(=O)NCC(=O)OCC(=O)NCc2ccco2)cc1 | -3.4 | . | 1.03 | 1.08 | . | -8.0 | .
O=C1/C(=C\c2ccc(O)cc2)SC(=S)N1Cc1ccccc1 | 22.3 | . | 0.777 | 0.63 | . | 37.0* | 1.7
COc1c(-c2ccc(O)c(O)c2)oc2cc(O)cc(O)c2c1=O | 31.3 | . | 0.687 | 0.404 | . | 59.6* | 2.4
CCOC(=O)c1sc(NC(=O)CSc2nc(C)cc(-c3ccccc3)n2)c(C#N)c1C | 17.6 | 0.9 | 0.824 | 1 | 14.6 | -0.2 | .
Cc1ccc(NC(=O)c2cc(-c3cc(Cl)ccc3O)n[nH]2)cc1C | -2.7 | . | 1.03 | 1.94 | . | -93.6 | .
O=C(Nc1ccc(F)cc1)c1ccc2snnc2c1 | 2.7 | . | 0.973 | 0.65 | . | 35.0* | -57.0
CCCCN(C(=O)C(C)Oc1ccc(Br)cc1)c1c(N)n(Cc2ccccc2)c(=O)[nH]c1=O (centres undefined) | 2.5 | . | 0.975 | 1.02 | . | -2.2 | .
Cn1cc(C(=O)C(F)(F)F)c2ccccc21 | 4.9 | 1 | 0.951 | 1.24 | -2.9 | -23.6 | .
NC1=NN=C(N2N=C(c3ccc(Br)cc3)CC2(O)C(F)(F)F)n2ncnc2C1 (centres undefined) | 4.6 | 1.1 | 0.954 | 2.62* | -7.8 | -162.5 | 3.7
SMILES | mIAP inh | bIAP activator | mIAP act | hIAP act | bIAP inhibitor | hIAP inh | hIAP act confirm
O=C(NNC(=O)c1ccccc1Br)c1ccc2nc[nH]c2c1 | 9.7 | . | 0.903 | 2.03* | . | -102.7 | -10.5
O=C(O)/C(=C\c1ccccc1)c1ccc2ccccc2c1 | -5.4 | . | 1.05 | 0.622 | . | 37.8* | 5.9
Nc1nnc(Cc2cccc(Br)c2)s1 | -2.7 | . | 1.03 | 2.06* | . | -105.8 | -40.5
COc1cc(/C=C2\SC(=S)N(Nc3ccccc3)C2=O)ccc1O | 41.3* | 1 | 0.587 | 0.604 | -3.5 | 39.6* | 7.7
Cc1nc(NC(=O)c2cccnc2Cl)sc1C | 1.2 | . | 0.988 | 0.965 | . | 3.5 | .
Oc1ccc(-c2csc(-c3ccccc3)n2)cc1O | 16.1 | 0.9 | 0.839 | 0.895 | 8.3 | 10.5 | .
Cc1cc(=O)c2cc3nc(-c4cccnc4)oc3c(Br)c2o1 | 17.2 | . | 0.828 | 0.785 | . | 21.5 | .
COc1cc(NC(=O)COC(C)=O)cc(OC)c1OC | 8.2 | 1.1 | 0.918 | 0.991 | -9.7 | 0.9 | .
O=C(O)c1ccc(NS(=O)(=O)c2ccc3c(c2)C2C=CCC2C(c2ccccc2F)N3)cc1 (centres undefined) | 5.5 | 0.9 | 0.945 | 0.934 | 10.6 | 6.6 | .
CCOC(=O)Cc1nc2nc(C)cc(C)n2n1 | 5.9 | 1.1 | 0.941 | 1.04 | -8.2 | -4.0 | .
CCCCNC(=O)[C@]1(C)CCC[C@@]2(C)C3CC[C@@]4(C)C[C@]3(CCC21)CC4=O (some centres undefined) | -8.4 | . | 1.08 | 0.931 | . | 6.9 | .
N#CCCN(CCN1CCCC1)S(=O)(=O)c1ccc(-c2ccc([N+](=O)[O-])cc2)cc1 | 1.9 | 0.9 | 0.981 | 1.04 | 11.2 | -4.5 | .
CC(=Nc1ccc(O)cc1)c1sc2ccccc2c1O | 13.2 | 0.9 | 0.868 | 0.908 | 14.2 | 9.2 | .
N#C/C(=C(\O)c1ccco1)c1ccccn1 | -3.6 | 0.9 | 1.04 | 2.05* | 10.6 | -105.4 | 55.3
CC(C)N1CC(C(=O)Nc2ccccc2)CC1=O (centres undefined) | -2.0 | 0.9 | 1.02 | 1.15 | 6.9 | -15.2 | .
Nc1nc(CN2CCN(Cc3ccc4c(c3)OCO4)CC2)nc(Nc2ccccc2)n1 | -1.3 | 1.1 | 1.01 | 2.02* | -5.1 | -101.9 | -1.5
Cn1cc(CN2CCC(n3nccc3NC(=O)CCc3ccccc3)CC2)cn1 | -4.1 | . | 1.04 | 1.13 | . | -13.1 | .
O=C1/C(=C/c2ccc(O)c(O)c2)SC(=S)N1Nc1ccccc1 | . | 0.5 | . | . | . | . | .
O=C(COc1ccccc1)N=C1SC2CS(=O)(=O)CC2N1c1cccc(F)c1 (centres undefined) | -0.8 | . | 1.01 | 0.869 | . | 13.1 | .
CCn1c(C)nc2cc(C(=O)N/N=C/c3cccc(O)c3O)ccc21 | 8.7 | 1.7 | 0.913 | 2.6* | -74.2 | -159.7 | -42.9*
O=C1C(Nc2ccccc2)=C(N2CCCCC2)C(=O)c2ccccc21 | -0.3 | 0.8 | 1 | 0.961 | 15.9 | 3.9 | .
O=[N+]([O-])c1ccc(N2N=C(c3ccccc3)CC2c2ccccc2O)cc1 (centres undefined) | 19.3 | . | 0.807 | 0.624 | . | 37.6* | -50.3
CN1CCN(C(=O)c2ccc3c(c2)OCCO3)CC1 | 0.0 | 0.9 | 1 | 0.63 | 10.7 | 37.0* | 7.9
O=C(Cc1ccc(-c2ccccc2)cc1)Nc1ncccc1O | 3.3 | . | 0.967 | 1.02 | . | -1.7 | .
